# Compound activity: PubChem BioAssay, The Scripps Research Institute Molecular Screening Center
# In the library only some 2.3% were active in any assay of this set; here they are far more common.
# bovine MsrA act: bovine methionine sulfoxide reductase A activation; purified bovine MsrA, absorbance read-out; activation, % at 10.6 µM; 360,000 tested, 0.3% active; AID 602163; in the data active = activation above about 7.5%;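 note: 0% = vehicle and 100% = reference activator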
# MC4R barr agon: agonists of human melanocortin 4 receptor (MC4R) beta-arrestin; activation, % at 8.9 µM; AID 540308; U2OS MC4R beta-arrestin complementation, luminescence; percent of melanotan II response, DMSO zero; 360,000 tested, 0.98% active;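 active = activation above a per-plate cutoff, the mean activation of sample wells on that plate plus 3 SD, cut at about 8% in these data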
# Target sequence (P32245 whole entry, looked up): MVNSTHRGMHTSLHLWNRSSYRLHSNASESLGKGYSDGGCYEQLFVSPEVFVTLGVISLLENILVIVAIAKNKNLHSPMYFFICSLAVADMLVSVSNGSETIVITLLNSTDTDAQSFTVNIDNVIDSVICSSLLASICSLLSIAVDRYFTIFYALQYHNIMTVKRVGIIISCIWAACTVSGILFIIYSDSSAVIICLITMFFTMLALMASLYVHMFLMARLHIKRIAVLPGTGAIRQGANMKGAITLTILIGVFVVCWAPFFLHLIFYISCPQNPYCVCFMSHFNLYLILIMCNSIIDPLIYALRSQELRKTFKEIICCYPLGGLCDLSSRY
# MC4R antagonist: human MC4R antagonism in cAMP assay; MC4R-expressing cells, MTII-stimulated cAMP, LANCE TR-FRET; 360,000 tested, 0.48% active; AID 540295; P32245; inhibition, % at 6.5 µM;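 active = inhibition above its plate's cutoff, the mean of tested wells on that plate plus 3 SD, cut at about 29% in these data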;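 note: 0% = Melanotan II alone and 100% = Melanotan II plus saturating MCL0020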
#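 Test system: U2OS cells stably expressing human melanocortin 4 receptor (MC4R); also added: Melanotan II challenge; compound: 6.5 µM single dose; timing: 30-min compound preincubation, 1-h Melanotan II challenge, 1-h detection, room temperature; signal: Eu-cAMP/anti-cAMP TR-FRET, emission 671 nm; repeats: one well per compound, no replicates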
# MsrA inhibitor: bovine MsrA inhibition. 360,000 tested, 0.75% active. purified bovine MsrA, absorbance read-out. inhibition, % at 15.5 µM. AID 651718;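 note: 0% = vehicle wells with enzyme and 100% = reference inhibitor wells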
# MsrA conf: bovine MsrA inhibition, confirmed | shares compounds with MsrA inhibitor | inhibition, % at 15.5 µM | purified bovine MsrA, absorbance read-out | 2,300 tested, 41% active;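 note: coupled to thioredoxin reductase with NADPH and selenocystamine and DMSO as substrate; 0% = vehicle only and 100% = full effect of reference inhibitor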
# * = called active by the depositor; · = no result shown; ! = not confirmed by another sample. Cut-off read from the data, not from the text of the source, unless noted: active = inhibition above about 4.5%; inactive = the rest.
SMILES,bovine MsrA act,MC4R barr agon,MC4R antagonist,MsrA inhibitor,MsrA conf
CC(=O)Nc1cc(-c2cccc(F)c2)cn2c(-c3ccc(S(C)(=O)=O)cc3)cnc12,-3.9,2.0,15.1,0.4,·
CN(C)c1ccc(/C=C(\NC(=O)c2ccccc2)C(=O)NCCN2CCOCC2)cc1,-4.4,-1.4,1.6,5.3*,4.3
O=C(Nc1nnc(-c2ccc(Cl)s2)o1)C1CC1,-2.4,0.4,14.2,0.3,·
Cc1onc(-c2ccccc2)c1C(=O)N/N=C/c1ccc(O)c([N+](=O)[O-])c1,-7.2,-3.5,-1.8,5.5*,4.2
O=C(OCC(=O)N(CCc1ccccc1)Cc1ccccc1)c1cccc(O)c1,-4.7,-2.7,4.7,-0.8,·
CCN1CCc2c(C#N)c(N3CCCCC3)nc(N3CCOCC3)c2C1,-5.6,-1.2,0.8,4.8*,1.8
CCCCc1n[nH]c2c1/C(=N/OCC)CC(C)(C)C2,-2.0,2.8,9.3,19.3*,12.9*
O=C(O)Cn1nc(-c2ccccc2)oc1=O,-2.0,-1.4,-8.1,-0.6,·
CCCCCN(C(=O)CCc1cn(CCCCC)c2ccccc12)c1ccc(N(C)c2ccccn2)cc1,·,·,·,0.2,·
Cc1ccsc1/C=N\NC(=O)c1cc(C(C)(C)C)[nH]n1,-4.6,-3.1,-3.0,5.3*,3.9
CC1=C(C#N)c2nc(N)c(C#N)c(C)c2/C1=C\c1ccc(-c2ccccc2C(=O)O)o1,-4.8,-2.8,-14.9,1.4,·
COc1cc(/C=N/N=C2/C(=O)Nc3ccccc32)ccc1O,-4.9,-6.2,-18.1,4.9*,1.8
CSCc1c(C(=O)N2CCCc3ccccc32)oc2ccccc12,-3.4,-5.0,2.7,8.4*,-0.4
COC(=O)c1ccc(S(=O)(=O)N2CCCN(Cc3cccc(Br)c3F)CC2)n1C,-1.5,-2.6,0.1,14.5*,11.4*
CC(=O)C1=C(NC(=O)c2ccccc2F)C[C@@H]2[C@H]1C2(C)C,-2.0,1.9,-1.8,1.1,·
CCc1ccc(NC(=O)c2ccc(F)c(S(=O)(=O)NCC3COc4ccccc4O3)c2)cc1 (stereo unspecified),-4.6,-0.4,7.4,0.2,·
CCOc1cc(/C=N/NC(=O)c2cccs2)cc([N+](=O)[O-])c1O,-6.2,-2.7,-14.1,8.2*,4.9*
COc1cc(/C=C/C(=O)Nc2ccc3[nH]c(=O)[nH]c3c2)cc(OC)c1OC,-5.9,-0.6,-8.3,5.6*,2.6
CCOc1cc(/C=N/NC(=O)CSc2nncn2C)ccc1OCC(N)=O,-6.5,-0.7,1.9,1.0,·
COc1ccc(C2C(C(C)=O)=C(O)C(=O)N2c2ccc(O)cc2)cc1 (stereo unspecified),-2.1,-0.9,2.1,1.5,·
CC(=O)NS(=O)(=O)c1ccc(NC(=O)/C=C/c2ccco2)cc1,-7.0,-2.5,1.0,6.0*,7.2*
O=C(COC(=O)c1ccc(Br)cc1)NCc1ccccc1,-0.3,-0.8,6.6,-0.2,·
CCOC(=O)C1=C(CSc2nccn2C)NC(=O)NC1c1cc(C)ccc1C (stereo unspecified),-10.0,1.9,-4.9,-1.4,·
CCCCn1nnnc1C(c1ccccc1)N1CCN(c2ncccc2C(F)(F)F)CC1 (stereo unspecified),-3.2,·,·,0.0,·
NC(Cc1ccccc1)c1csc(Nc2ccc(C(F)(F)F)cn2)n1 (stereo unspecified),-4.9,5.3,1.6,-2.5,·
SMILES,bovine MsrA act,MC4R barr agon,MC4R antagonist,MsrA inhibitor,MsrA conf
CC(C)(C)c1ccc(NNC(=O)C2CCC2)cc1,-1.5,-1.6,14.0,0.5,·
CN(C)c1ccc(/C=N/Nc2ccc(-n3ccnc3)nn2)cc1,-6.9,-1.7,-8.7,6.0*,2.9
CCn1cc(/C=C(\NC(=O)c2ccccc2F)C(=O)NCCN2CCOCC2)c2ccccc21,-5.3,-1.7,1.8,5.3*,3.0
Cc1ccc(NC(=O)Cn2cccc2C2=NC(c3ccccc3)CO2)cc1C (stereo unspecified),0.0,0.5,0.3,43.2*,-0.1
CCOc1ccc(S(=O)(=O)NC2CCCC2)cc1C,-5.8,-2.5,-5.3,1.2,·
Oc1ccc(-c2csc(Nc3ccc4c(c3)OCO4)n2)c(O)c1,-2.0,1.0,9.0,1.6,·
O=C(NC1CCCC1)C1c2ccccc2OCC(=O)N1Cc1ccc2c(c1)OCO2 (stereo unspecified),-8.9,·,·,0.4,·
CCn1c(C)nc2cc(C(=O)N/N=C/c3ccc(N4CCOCC4)cc3)ccc21,-6.0,-0.3,11.0,5.5*,6.0*
c1ccc(Cn2c(-c3ccccc3)c[n+]3c2SCCC3)cc1,-2.3,0.4,12.8,-0.3,·
COc1ccccc1N/C=C/C(=C(C#N)C#N)N(C)C,-4.0,-1.6,11.5,5.5*,2.9
COc1ccc2cc3cc(C(=O)NCC4CCCO4)oc3nc2c1 (stereo unspecified),-4.6,-1.8,9.0,6.2*,4.0
O=C(/C=C/c1cccs1)Nc1nncs1,-6.1,-1.3,-8.8,5.9*,3.8
COc1ccc(-n2nc(C(=O)NCC(=O)NC(C)C)c3ccccc3c2=O)cc1Cl,-2.4,-0.8,-7.2,2.1,·
C/C(=N\Nc1ccc(S(N)(=O)=O)cc1[N+](=O)[O-])c1cccnc1,-6.2,3.6,3.6,11.2*,10.2*
COc1ccc(C)cc1S(=O)(=O)N1CCCC(C(=O)N2CCN(c3ccccc3)CC2)C1 (stereo unspecified),-7.0,-2.9,4.4,-1.4,·
CCOC(=O)/C(C#N)=C/c1ccc(-c2ccsc2C(=O)OC)o1,-2.6,-1.0,-5.1,-2.1,·
O=Cc1c(SCCO)nc2ccccn2c1=O,-10.2,-1.3,-0.6,1.6,·
O=[n+]1c2c(n([O-])c3c1CCC3)CCCC2,-5.8,0.4,2.3,-1.3,·
O=C(CCc1ccccc1)N[C@@H]1c2ccccc2CC[C@H]1OCc1ccccc1,-3.2,0.3,4.4,0.7,·
CC(C)(C)C1=CC(=Nc2ccccc2N)C=C(C(C)(C)C)C1=O,-2.1,-1.2,22.8,0.3,·
O=C(Nc1nnc(-c2ccccc2)s1)c1cccc(S(=O)(=O)N2CCOCC2)c1,-6.3,-1.8,-0.9,2.3,·
COC(=O)c1cccc(Nc2ncnc3sccc23)c1,-2.5,-2.6,1.7,-0.1,·
CCN(c1ccccc1)S(=O)(=O)c1nnc(NC(=O)c2ccco2)s1,-7.8,-0.4,1.7,5.9*,5.3*
Cc1ccccc1-c1cc2c(nn1)-c1ccccc1C2=O,1.6,-0.2,-10.3,5.9*,-0.2
O=[N+]([O-])c1ccc(OCCn2cncn2)cc1,2.4,-1.7,-1.3,3.1,·
COc1cc(/C=N/OCC(=O)Nc2cc(C)cc(C)c2)ccc1OCc1ccc(Cl)cc1,-11.2,-0.3,-5.6,0.4,·
O=C(/C=C/c1ccccc1)/C=C/c1ccccc1,-6.0,-2.3,-1.2,4.9*,1.4
COc1ccc(/C=C/C(=O)NC(=S)Nc2ccc(S(=O)(=O)Nc3nccnc3OC)cc2)cc1,-8.2,-0.8,14.2,5.2*,6.0*
Cc1cccc(NC(=O)CN2C(=O)COc3ccc(Cl)cc32)c1C,0.1,-1.1,0.6,0.8,·
